Test [1] has as its system RAW264. The experiment in a line: Inhibition of RANKL-induced formation of multinuclear osteoclasts in mouse RAW264 cells at 10 ug/ml after 4 days by p-NPP substrate based absorbance method. It counts as functional, cell-based. Put shortly: (§1)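 RAW264 cells in MEMα/10% FBS were plated for one day, then treated with compound plus soluble RANKL (250 ng/mL) for four days. After a PBS wash, cells were lysed on ice for 10 min in TRAP buffer (tartrate/acetate, pH 5.7). Extract was incubated with 2.5 mM p-nitrophenyl phosphate at 37°C for 4 h and stopped with NaOH. A405 was read in quadruplicate.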

The nature of test [2]: Inhibition of RANKL-induced formation of multinuclear osteoclasts in mouse RAW264 cells after 4 days by p-NPP substrate based absorbance method. Format: functional, cell-based. Particulars: RAW264.7, 96 h. Put shortly: as §1
The test system of test [3] is RAW264. The experiment in a line: Inhibition of RANKL-induced formation of multinuclear osteoclasts in mouse RAW264 cells at 5 uM after 4 days by TRAP staining based assay. Format: functional, cell-based. Put shortly:
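RAW264 cells were treated with compound plus soluble RANKL (250 ng/mL) for four days, then fixed in 4% paraformaldehyde for 10 min at room temperature. They were stained 1 h at room temperature with naphthol AS-MX phosphate/fast red violet LB in tartrate/acetate, pH 5.2. TRAP-positive cells with three or more nuclei were scored as multinuclear osteoclasts.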

Test [4] can be described thus: Inhibition of RANKL-induced Nfatc1 mRNA expression in mouse RAW264 cells at 5 uM after 5 days by RT-PCR method relative to control. It counts as functional. Particulars: RAW264.7, 120 h. The gist of the method:
(§2)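 RAW264 cells grown in MEMα with 10% heat-inactivated FBS and penicillin/streptomycin at 37°C, 5% CO2. Cells were co-treated with RANKL (50 ng/mL) and compound for five days. Total RNA was analysed by real-time RT-PCR with SYBR Green: 95 °C 10 min, then cycles of 95 °C 10 s, annealing 5 s, 72 °C 14 s. Expression was calculated from duplicate experiments.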

Test [5] in a line: Inhibition of RANKL-induced Acp5 mRNA expression in mouse RAW264 cells at 5 uM after 5 days by RT-PCR method relative to control. Format: functional. Particulars: RAW264.7, 120 h. Put shortly: as §2
The nature of test [6]: Inhibition of RANKL-induced Ctsk mRNA expression in mouse RAW264 cells at 5 uM after 5 days by RT-PCR method relative to control. It counts as functional. Particulars: RAW264.7, 120 h. The gist of the method: as §2
Test [7] in a line: Inhibition of RANKL-induced Atp6v0d2 mRNA expression in mouse RAW264 cells at 5 uM after 5 days by RT-PCR method relative to control. It counts as functional. To be noted: RAW264.7, 120 h. Put shortly: as §2
Test [8] is described as follows: Inhibition of RANKL-induced Dcstamp mRNA expression in mouse RAW264 cells at 5 uM after 5 days by RT-PCR method relative to control. Format: functional. Particulars: RAW264.7, 120 h. The gist of the method: as §2
Test [9] in a line: Inhibition of RANKL-induced Ocstamp mRNA expression in mouse RAW264 cells at 5 uM after 5 days by RT-PCR method relative to control. It counts as functional. To be noted: RAW264.7, 120 h. Put shortly:
as §2

pIC50: −log10 of the molar value. The source made the active and inactive calls. No cut-off for these calls is given here.

As to `CC1(C)C=Cc2c(ccc3c2NC(=O)[C@]32C[C@]34NC(=O)[C@@]5(CCCN5C3=O)C[C@@H]4C2(C)C)O1`, the “osteoclast formation inhibition (active/not active)” value with RAW264 [1] was “Active”.

Usually pIC50 stands for the negative decadic logarithm of the IC50, by convention in mol/L. Lower therefore signals a high IC50. The term inhibition denotes the relative decrease from the control value, in per cent. `CC(C)=CCc1c(O)ccc2c3c([nH]c12)C(C)(C)[C@@H]1C[C@@]24CCCN2C(=O)[C@]1(C3)NC4=O` showed a pIC50 in test [2] of 5.77. Besides, the inhibition entry in the test with RAW264 [3] is “inactive”. In addition, the inhibition at 5 µM in test [4], in test [5], in test [6], in test [7], in test [8] and in [9] was 20 to 50% throughout. As for `CC1(C)C=Cc2c(ccc3c2N(O)C(=O)[C@]32C[C@]34NC(=O)[C@@]5(CCCN5C3=O)C[C@@H]4C2(C)C)O1`, the “osteoclast formation inhibition (active/not active)” value in the test with RAW264 [1] was “Active”. For `CC(C)=CCc1c(O)ccc2c3c([nH]c12)C(C)(C)[C@H]1CC24CCCN2C(=O)C1(C3)NC4=O` (mixture of isomers), the “osteoclast formation inhibition (active/not active)” value in the test with RAW264 [1] is “Active”. The same measure, in the same setting: as for `CC1(C)C=Cc2c(ccc3c4c([nH]c23)C(C)(C)[C@@H]2C[C@]35CCCN3C(=O)[C@@]2(C4)NC5=O)O1`, the entry is “Active”.

The compound `CC(C)=CCc1c(O)ccc2c3c([nH]c12)C(C)(C)[C@H]1C[C@]24CCCN2C(=O)[C@@]1(C3)NC4=O` gave a pIC50 in test [2] of 5.36. For `CC1(C)C=Cc2c(ccc3c2N(O)C(=O)[C@@]32C[C@@]34NC(=O)[C@]5(CCCN5C3=O)C[C@H]4C2(C)C)O1`, in the test on RAW264 [1], the “osteoclast formation inhibition (active/not active)” value is “Active”. Consider `C=CC(C)(C)[C@@]12Nc3c(ccc4c3C=CC(C)(C)O4)[C@]1(O)C[C@H]1C(=O)N3CCC[C@H]3C(=O)N12`, for which the “osteoclast formation inhibition (active/not active)” value in the test on RAW264 [1] is “inactive”. The same measure, in the same setting: as for `CC1(C)C=Cc2c(ccc3c4c([nH]c23)C(C)(C)[C@H]2C[C@@]35CCCN3C(=O)[C@]2(C4)NC5=O)O1`, the entry is “Active”. For `C=CC(C)(C)[C@]1(C[C@@H]2NC(=O)[C@@H]3CCCN3C2=O)C(=O)Nc2c1ccc1c2C=CC(C)(C)O1`, the “osteoclast formation inhibition (active/not active)” value in the test with RAW264 [1] was “inactive”. With `CC1(C)C=Cc2c(ccc3c2NC(=O)[C@@]32C[C@@]34NC(=O)[C@]5(CCCN5C3=O)C[C@H]4C2(C)C)O1`, the “osteoclast formation inhibition (active/not active)” value in the test with RAW264 [1] was “Active”.
